Activity and fold change (FC) data for eight compounds are collected here from ChEMBL document CHEMBL1151955, “Activation of PPARgamma by metabolites from the flowers of purple coneflower (Echinacea purpurea)” (J Nat Prod, 2009).

Calls of active or inactive are those of the source. The rule behind the calls is not given here.

In series [1] the test system is MEF. Briefly: Apparent cytotoxicity against MEF at 100 uM. In kind it is cell-based. The note with it: mouse.
The target of series [2] is T1, Peroxisome proliferator-activated receptor gamma (Homo sapiens) (UniProt P37231).
T1 sequence (whole entry): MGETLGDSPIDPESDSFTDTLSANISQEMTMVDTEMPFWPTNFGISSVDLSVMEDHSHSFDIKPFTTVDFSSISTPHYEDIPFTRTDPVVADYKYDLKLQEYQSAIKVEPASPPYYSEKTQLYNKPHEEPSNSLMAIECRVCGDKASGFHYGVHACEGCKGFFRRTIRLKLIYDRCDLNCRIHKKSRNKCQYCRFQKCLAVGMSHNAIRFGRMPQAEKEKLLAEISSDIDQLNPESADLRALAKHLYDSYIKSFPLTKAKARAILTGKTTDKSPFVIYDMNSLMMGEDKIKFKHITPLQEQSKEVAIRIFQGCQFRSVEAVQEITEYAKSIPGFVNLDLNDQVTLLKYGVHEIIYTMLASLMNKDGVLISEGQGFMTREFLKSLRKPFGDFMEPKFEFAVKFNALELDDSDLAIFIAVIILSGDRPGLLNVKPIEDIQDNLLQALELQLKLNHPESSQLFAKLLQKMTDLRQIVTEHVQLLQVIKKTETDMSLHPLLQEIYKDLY
Kind of series: Agonist activity at human PPARgamma ligand binding domain expressed in MEF cells co-transfected with Gal4-responsive luciferase vector assessed as photinus/renilla luciferase activity at 30 uM by transactivation assay relative to control. Type of series: cell-based. An outline of the steps:
(§1)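 Mouse embryonic fibroblasts were transiently transfected at 50-70% confluence. Each well got 2.5 ng pRL-CMV Renilla vector, 30 ng Gal4-responsive luciferase reporter and 15 ng pM-hPPARγ-LBD. Medium was changed at 6 h to DMEM with vehicle (0.1% DMSO), 1 µM rosiglitazone or compound. Cells were lysed 18 h post-transfection for dual luciferase. Photinus was normalized to Renilla and expressed as fold over vehicle. Triplicates, each read in duplicate.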

Series [3] has as its system 3T3-L1. Kind of series: Induction of adipocytes differentiation in mouse 3T3L1 cells at > 200 uM treated after 48 hrs postconfluence measured after 8 days using DEX protocol. Type of series: functional, cell-based. An outline of the steps: (§2)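 3T3-L1 cells were grown in DMEM with 10% calf serum. Two days postconfluence (day 0) they were induced in DMEM/10% FBS with compound plus 1 µM dexamethasone, then refed at 48 h with compound. From day 4 medium was DMEM/10% FBS, changed every second day. At day 8 cells were formaldehyde-fixed and stained for triacylglycerol with Oil Red O. Triplicate, three concentrations.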

In series [4] the test system is 3T3-L1. Kind of series: Induction of adipocytes differentiation in mouse 3T3L1 cells at > 200 uM treated after 48 hrs postconfluence measured after 8 days using MDI protocol. In kind it is functional, cell-based. An outline of the steps:
(§3)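 3T3-L1 cells were induced two days postconfluence in DMEM/10% FBS with compound plus 1 µM dexamethasone, 0.5 mM isobutylmethylxanthine and 1 µg/mL insulin. At 48 h they were refed with compound and 1 µg/mL insulin. From day 4 medium was DMEM/10% FBS, changed every second day. At day 8 cells were formaldehyde-fixed and stained with Oil Red O. Triplicate, three concentrations.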

For series [5], the system named is 3T3-L1. Briefly: Increase in insulin-stimulated [14C]2-deoxy-D-glucose uptake in mouse 3T3L1 cells after 48 hrs by scintillation counting. In kind it is functional, cell-based. An outline of the steps: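 MDI-differentiated 3T3-L1 adipocytes were treated with compound or 1 µM rosiglitazone from day 8 for 48 h, then serum-starved 2 h at 37 °C. Cells were incubated in KRHB pH 7.4 for 30 min, insulin was added for 15 min, then [14C]2-deoxy-D-glucose at 1.0 mM final glucose for 15 min. Background came from 20 µM cytochalasin B wells. Scintillation counting, 8 wells per condition, mean ± SEM.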

In series [6] the target is T1, Peroxisome proliferator-activated receptor gamma (Homo sapiens). Briefly: Agonist activity at human PPARgamma ligand binding domain expressed in MEF cells co-transfected with Gal4-responsive luciferase vector assessed as photinus/renilla luciferase activity at 100 uM by transactivation assay relative to control. In kind it is cell-based. The essentials: as §1
Series [7] has the same target. Kind of series: Agonist activity at human PPARgamma ligand binding domain expressed in MEF cells co-transfected with Gal4-responsive luciferase vector assessed as photinus/renilla luciferase activity at 40 uM by transactivation assay relative to control. In kind it is cell-based. The essentials: as §1
For series [8] the target is unchanged. Briefly: Agonist activity at human PPARgamma ligand binding domain expressed in MEF cells co-transfected with Gal4-responsive luciferase vector assessed as photinus/renilla luciferase activity at 80 uM by transactivation assay relative to control. Type of series: cell-based. An outline of the steps: as §1
The test system of series [9] is 3T3-L1. Briefly: Induction of adipocytes differentiation in mouse 3T3L1 cells treated after 48 hrs postconfluence measured after 8 days using DEX protocol. In kind it is functional, cell-based. An outline of the steps:
as §2

The test system of series [10] is 3T3-L1. Kind of series: Induction of adipocytes differentiation in mouse 3T3L1 cells treated after 48 hrs postconfluence measured after 8 days using MDI protocol. Type of series: functional, cell-based. An outline of the steps: as §3

For the compound `C/C=C/C=C\C/C=C\CCCCC/C=C/C(=O)NCC(C)C`, the values for the Activity entry in series [1] and in [5] were “Toxic” and “Dose-dependent effect”, respectively. Besides, the fold change (FC) in series [2] came to 10. Also, the result in series [3] and in series [4] was inactive. With `C/C=C\C#CCC/C=C\C=C\C(=O)NCC(C)C`, the fold change (FC) in series [6] worked out at 2. As for `CC/C=C\C/C=C\C/C=C\CCCCCCCC(=O)O`, in series [7], the fold change (FC) turned out to be 10.

With `C/C=C\C=C/CC/C=C/C=C/C(=O)NCC(C)C`, the fold change (FC) in [6] was 2.

As for `CCCCCCC/C=C/C=C/C(=O)NCC(C)C`, the fold change (FC) in series [8] is 4. The Activity result in series [1] is listed as “Toxic”. Besides, the outcome in series [9] and in series [10] was Active.

On to `C/C=C/C=C\CC/C=C/C=C/C(=O)NCC(C)C`, for which the fold change (FC) in [6] worked out at 2. For `CCCCC/C=C\C/C=C\CCCCCCCC(=O)O`, in series [7], the fold change (FC) came to 10.

On to `CCCCCC/C=C\CCCCCCCC(=O)O`, for which, in [7], the fold change (FC) is 10.
